Rows were chosen to be rich in hits. Some 2.3% of all compounds tested hit in one or more screens of this group.
T cruzi inh: blocks replication of Trypanosoma cruzi; T. cruzi beta-gal in NIH3T3, luminescence, 90 h; inhibition, % (test concentration not listed); 300,000 compounds, 1.4% hits; AID 1885;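 active means mean inhibition across valid replicates above about 55%, limit read from the data; inconclusive means mean below that limit but half or more replicates reach it; inactive means mean below it, under half of replicates reach it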;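 further: signal also drops with host cell toxicity which is not excluded here; 0% = plate median of DMSO wells and 100% = zero luminescence signal; higher percent means less beta-gal luminescence so fewer parasites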
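compound dosing = single 50 nL compound addition per well in DMSO | material = NIH/3T3 host cells with β-galactosidase reporter T. cruzi | input = 5,000 host fibroblasts per well | timing = ≥90 h infection period, 3 h prior cell attachment | read-out basis = percent inhibition of parasite-derived β-gal signal | detection = GalScreen β-gal luminescence, detergent lysis, 60 min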
HIF activator: HIF pathway transcriptional activation | U2OS HRE-luciferase reporter, luminescence; normalized: DMSO 0%, desferrioxamine 100% | activation, % at 7.5 µM (by protocol) | 300,000 compounds, 0.32% hits;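 active means mean activation of at least 10% of the iron chelator positive control signal, with at least half of replicates also reaching 10%; inconclusive means mean and replicate majority disagree about reaching 10%; inactive means mean and most replicates under 10%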
KLF5 inhibitor: suppresses KLF5 promoter-driven expression; DLD-1 KLF5 promoter-luciferase reporter, luminescence; inhibition, % at 5 µM; 290,000 compounds, 0.23% hits; AID 1700;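 active means inhibition above a per-plate limit of that plate's mean compound inhibition plus 3 SD, cut at about 60% in these data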;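 further: 0% = DMSO wells and 100% = LY294002 at 200 µM; higher means less KLF5 promoter-driven luciferase light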
Beta apoptosis: beta cell apoptosis inhibition | INS-1E cytokine-induced death, ATP luminescence, 48 h; percent of positive-control rescue, neutral wells zero | protection from apoptosis, % (concentration not given with the values) | 300,000 compounds, 0.8% hits;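 active means Every replicate reaches about 75%, or at least half do and their mean reaches it too, limit read from the data; inconclusive means At least half of replicates reach the limit but their mean does not; inactive means Under half of replicates reach the limit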;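 further: 0% = cytokine-treated negative control wells and 100% = positive control rescue; higher means more ATP so stronger rescue from cytokine killing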
A1 inh: inhibitors of the anti-apoptotic protein A1, read as caspase activation | MEF A1-2A-BIM cells, Caspase-Glo 3/7 luminescence, 3 h; percent of clofoctol response, vehicle zero | caspase activation, % (no concentration beside the values) | 330,000 compounds, 0.066% hits | AID 2462;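 active means over half of replicate activation scores above 10%, or exactly half above 10 with the replicate mean above 10; inconclusive means replicate mean below 10 yet half the replicates above 10; inactive means over half of replicates below 10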
Starred values were filed as active, the others as inactive.

What do the screens show for `Brc1cccc(CNCc2ccncc2)c1`?
T cruzi inh: 51.0; HIF activator: 0.0; KLF5 inhibitor: -33.6; Beta apoptosis: -2.1; A1 inh: 0.9

What do the screens show for `Cc1ccc(NC(=S)N(Cc2cccs2)Cc2cc3cccc(C)c3[nH]c2=O)cc1`?
T cruzi inh: 8.5; HIF activator: 888.6*; KLF5 inhibitor: -25.3; Beta apoptosis: -1.3; A1 inh: -0.3

How did CCCCc1c(CCC)c(=N)c2ccccc2n1C do in these assays?
T cruzi inh: 59.8*; HIF activator: 0.0; KLF5 inhibitor: -5.3; Beta apoptosis: 26.1; A1 inh: -0.7

Results for CN1CCN(c2ccc(S(=O)(=O)N3CCOCC3)cc2NC(=O)Cc2ccccc2F)CC1 ?
Beta apoptosis: -5.4; A1 inh: 0.3

What do the screens show for `C/C(=N\Nc1ncc(Cl)cc1Cl)c1ccccn1`?
T cruzi inh: 68.5*; HIF activator: -2.5; KLF5 inhibitor: -32.5

How did CC(C)(C)[C@H]1COC(=O)CCC/C=C/C[C@H](CC(=O)NCCO)C(=O)N1 do in these assays?
Beta apoptosis: -3.8; A1 inh: 0.6

What do the screens show for `CCCCCCOc1ccc(/C(C)=N/NC2=NCCN2)cc1[N+](=O)[O-]`?
T cruzi inh: 65.5*; HIF activator: 0.6; KLF5 inhibitor: -123.0; Beta apoptosis: 56.5; A1 inh: 0.4

Results for COC(=O)Nc1ccc(=O)n(Cc2c(Cl)cccc2Cl)c1 ?
T cruzi inh: -7.6; HIF activator: 174.9*; KLF5 inhibitor: -47.7; Beta apoptosis: -5.8; A1 inh: 0.4

How did Cc1cc(SCC(=O)N/N=C/c2ccccc2C(=O)O)c(C)cc1Br do in these assays?
T cruzi inh: 1.9; HIF activator: 21.2*; KLF5 inhibitor: -18.6; Beta apoptosis: 1.2; A1 inh: 0.1

What do the screens show for `Cc1ccc2c(c1)nnn2C1CCN(S(=O)(=O)c2ccc(C(=O)O)cc2)CC1`?
T cruzi inh: -12.7; HIF activator: -0.5; KLF5 inhibitor: -23.1; Beta apoptosis: 3.4; A1 inh: 0.3

How did Cc1ccc(N/C(N)=N/c2nc(C)cc(N3CCCCC3)n2)c(C)c1 do in these assays?
T cruzi inh: 68.9*; HIF activator: -1.1; KLF5 inhibitor: 10.5; Beta apoptosis: 110.7*; A1 inh: -0.1

How did O=C1CCCC2=C1C(c1ccccc1O)C1=C(CCCC1=O)O2 do in these assays?
T cruzi inh: 2.3; HIF activator: -0.2; KLF5 inhibitor: -26.9; Beta apoptosis: -7.7; A1 inh: 1.0

What do the screens show for `Cc1ccc2c(c1)S/C(=C/c1ccc[n+](CCO)c1)N2C`?
T cruzi inh: 61.2*; HIF activator: -0.9; KLF5 inhibitor: -9.2; Beta apoptosis: 99.4*; A1 inh: -0.5

What do the screens show for `COc1ccc(C(=O)CSc2nc(C)cc(=O)[nH]2)cc1`?
T cruzi inh: 6.0; HIF activator: 0.0; KLF5 inhibitor: -12.8; Beta apoptosis: -0.3; A1 inh: 2.8

How did O=c1oc2cc([N+](=O)[O-])ccc2nc1/C=C(O)/C=C/c1ccccc1 do in these assays?
T cruzi inh: 7.2; HIF activator: 0.1; KLF5 inhibitor: 12.8; Beta apoptosis: -1.9; A1 inh: 0.0

Results for COC(=O)c1ccc(CN2CCCC(CNC(=O)Cc3ccc(OC)cc3)C2)cc1 (centres undefined) ?
T cruzi inh: 39.7; HIF activator: 2.0; KLF5 inhibitor: -9.9; A1 inh: -0.6

What do the screens show for `CCOC(=O)/C(=N\Nc1ncnc2ccccc12)c1ccc(C)cc1`?
T cruzi inh: -10.1; HIF activator: 0.7; KLF5 inhibitor: -115.8; Beta apoptosis: 5.1; A1 inh: 0.3

What do the screens show for `Cc1ccccc1Cn1cc(NC(=O)c2cc3nc(-c4ccco4)cc(C(F)(F)F)n3n2)cn1`?
T cruzi inh: 28.7; HIF activator: -0.6; KLF5 inhibitor: 3.0; Beta apoptosis: 7.8; A1 inh: -0.4

How did O=C(N/N=C/c1ccc([N+](=O)[O-])o1)C1CC1 do in these assays?
T cruzi inh: 72.6*; HIF activator: -0.9; KLF5 inhibitor: -17.5; Beta apoptosis: 7.8; A1 inh: 0.2

How did O=C(NC(NC(=S)Nc1cccc(C(=O)O)c1)C(Cl)(Cl)Cl)OCc1ccccc1 (centres undefined) do in these assays?
T cruzi inh: -16.7; KLF5 inhibitor: -12.4; Beta apoptosis: -8.1; A1 inh: 0.0

Results for O=C(c1ccccc1F)N1CCN(C(=O)C(c2ccccc2)c2ccccc2)CC1 ?
T cruzi inh: -5.4; HIF activator: -1.7; KLF5 inhibitor: -6.2; Beta apoptosis: 0.0; A1 inh: 0.0

Results for N#C/C(=C\c1ccc(Sc2ccccc2)o1)c1nc2ccccc2[nH]1 ?
T cruzi inh: 60.9*; HIF activator: 2.6; KLF5 inhibitor: -72.7; A1 inh: -7.1

How did C#CCOCCOCCOCCNc1nc(N2CCN(C(=O)Cn3cc(CCCN=C(N)N)nn3)CC2)nc(N2CCN(C(=O)[C@H]([C@@H](C)CC)n3cc(CCCCN)nn3)CC2)n1 do in these assays?
Beta apoptosis: 0.4; A1 inh: 0.0

How did CCOC(=O)CSc1ccc(C(=O)NCCCN2CCOCC2)cc1[N+](=O)[O-] do in these assays?
T cruzi inh: 10.7; HIF activator: -1.1; KLF5 inhibitor: -21.0; Beta apoptosis: -4.7; A1 inh: 1.0

How did COCCNC(=O)c1cc(-c2cccs2)on1 do in these assays?
T cruzi inh: 7.5; HIF activator: 29.8*; KLF5 inhibitor: -72.6; Beta apoptosis: 24.6; A1 inh: 0.1

How did CN1CCN(/N=C/c2ccc(OCc3ccccc3)cc2)CC1 do in these assays?
T cruzi inh: 23.8; HIF activator: 1.3; KLF5 inhibitor: -101.3; Beta apoptosis: -0.1; A1 inh: inconclusive

How did CC(=O)c1ccc(NC(=S)NCc2cccnc2)cc1 do in these assays?
T cruzi inh: 9.4; HIF activator: 0.1; KLF5 inhibitor: -28.1; Beta apoptosis: 100.1*; A1 inh: 0.6

Results for C/C(=N\NC(=O)c1ccncc1)c1cccc(NC(=O)c2ccc(Cl)s2)c1 ?
KLF5 inhibitor: -82.0; Beta apoptosis: 1.4; A1 inh: -0.5

Results for COc1ccc(C(=O)NC(=S)N(C)C2CCCCC2)cc1 ?
KLF5 inhibitor: -57.5; Beta apoptosis: -2.1; A1 inh: inconclusive

Results for CCCCCc1cc(=O)oc2c(C(CCN3CCCCC3)c3ccc4c(c3)OCO4)c(OC)cc(OC)c12 (centres undefined) ?
T cruzi inh: 45.1; HIF activator: -0.5; Beta apoptosis: 98.4*; A1 inh: -0.3

Results for CNCCCOc1cccc(Oc2ccccc2)c1 ?
T cruzi inh: 60.2*; HIF activator: 1.0; KLF5 inhibitor: -12.9; Beta apoptosis: -3.0; A1 inh: 0.0

How did CC(NC(=O)c1cc(F)c(F)c(F)c1F)c1ccc(-n2ccnc2)cc1 (centres undefined) do in these assays?
T cruzi inh: 11.3; HIF activator: -0.2; KLF5 inhibitor: -7.1; A1 inh: 3.3

What do the screens show for `COc1ccc(N2C(=O)[C@@H]3C(c4cccnc4)=NO[C@@H]3C2=O)cc1`?
T cruzi inh: -10.0; HIF activator: 29.5*; KLF5 inhibitor: -6.3; Beta apoptosis: 3.7; A1 inh: 0.2
